In general, inhibition refers to the drop in the measured response relative to a control, in per cent.

Test [1] can be described thus: inhibitors of TNFa-induced NFkB p65 translocation, primary screen, imaging, HUVEC, MLSMR starter and 10KST1 sets (AID 438).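 Further: compound added about 3h40 before a 20 min TNFalpha stimulation.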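 On inhibition: signal is the nuclear over cytoplasmic p65 intensity ratio per well.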 Particulars: HUVEC TNFa-induced p65 nuclear translocation; cell count: measured here: nuclei count (cytotoxicity indicator), at 2.08 µM unless noted; inhibition: at 2 µM, stronger effect = higher value unless noted.
Test [2] in a line: inhibitors of E-selectin induction by TNFa, primary screen, imaging, HUVEC, immunofluorescence, MLSMR starter and 10KST1 sets (AID 487;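 active means visually confirmed hit in the image check and inhibition above 20%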;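 on inhibition: signal is fraction of cell area covered by stained E-selectin grains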;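 on nuclei count: 100% = median nuclei count of all wells on the same plate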). Particulars: HUVEC TNFalpha-induced E-selectin immunofluorescence imaging, at 2 µM; inhibition: stronger effect = higher value; nuclei count: measured here: cell number, toxicity.
Test [3] in a line: DUSP6 inhibitors restoring Erk phosphorylation by chemical complementation, primary imaging in DUSP6-transfected HeLa (AID 609;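 active means compounds giving at least 50% inhibition in the cell-based MKP-3 phosphatase rescue imaging test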;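 on inhibition: phospho-Erk level distribution per well compared with pooled transfected vehicle control wells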). The following applies: HeLa MKP-3 transfected, phospho-Erk imaging KS statistic, at 10 µM.
The target in test [4] is Dual specificity protein phosphatase 6 (Homo sapiens) (UniProt Q16828). Described as above. Particulars: HeLa MKP-3 transfected, phospho-Erk imaging KS statistic, at 10 µM, stronger effect = higher value.
Test [5] addresses Voltage-gated potassium channel subunit beta-2 (Rattus norvegicus) (UniProt P62483). The test can be described thus: KvBeta enzyme negative modulators, primary screen, biochemical, NADPH fluorescence (AID 622;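 active means fluorescence slope higher than the sample average by over 3 SD, cut at about -0.22 in these data, passing the limit was not always enough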;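 further: slope of raw intensity against log time taken from 70 to 1610 s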). The following applies: recombinant KvBeta, 4-cyanobenzaldehyde reduction, at 10 µM, stronger effect = higher value.
For test [6] the target is unchanged. The test can be described thus: KvBeta positive modulators, primary screen, biochemical, NADPH fluorescence (AID 623;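 active means NADPH fluorescence slope more negative than the mean of all samples by about 3 SD, 99.7% confidence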;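 further: fluorescence intensity change per second fitted from 20 to 320 s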). Particulars: Recombinant KvBeta, NADPH fluorescence decrease slope, 10 min; at 10 µM; stronger effect = lower value.
Test [7] concerns the target Alpha-2C adrenergic receptor (Homo sapiens) (UniProt P18825). The test can be described thus: modulators of alpha2C/GIRK thallium flux, primary screen, cell-based, HEK293 alpha2C/GIRK1/2 (AID 624;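 active means fluorescence slope after compound addition differing from the mean of all screened samples at 99.7% confidence, in either direction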;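 further: slope of fluorescence ratio to pre-addition baseline per second over 15 to 24 s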). The following applies: thallium flux BTC fluorescence, at 10 µM, actives lie on both sides.
A short description of test [8]: inhibitors of larval lipid processing in zebrafish, primary screen, whole organism, PED6 fluorescence, gall bladder and intestine (AID 686;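 active means a full or partial loss of lipid-probe fluorescence in the fish gall bladder, intestine or both, judged by eye; inactive means no fluorescence loss, or compound toxic to the fish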;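 further: larvae 5 to 7 days old with five fish per well; signal comes from phospholipase A2 cleavage of quenched PED6 carried via bile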). The following applies: Zebrafish larvae PED6 lipid processing, fluorescence scoring. In short, it runs like this: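 System: live zebrafish larvae aged 5-7 days, whole organism; measure: graded gall bladder and intestinal fluorescence inhibition per well; incubation: overnight exposure; reagent: ingested quenched lipid PED6 at 100 nM; signal: By-eye fluorescence microscopy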

Test [9] in a line: inhibitors of Chlamydomonas gravitaxis, primary screen, whole organism, Chlamydomonas reinhardtii, WT vs cilia-less mutant, absorbance, 96-well (AID 463189;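 active means inhibition at or above 50% relative to wild type and mutant plate controls; inactive means inhibition below 50%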;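 further: 0% = wild type cc124 cells in DMSO and 100% = ciliumless bld1 mutant cells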). The following applies: OD600 absorbance, 2 days, at 10 µM, stronger effect = higher value.
Setting [10] is: measured here: cell density z-score.
[11] abbreviates: measured here: nuclear c-Myc green intensity z-score.
Where [12] appears, read: measured here: nuclear pErk red intensity z-score, stronger effect = higher value.

Activity calls are given as the source filed them.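 How the source made its calls, unless noted: active means inhibition above 20% together with a positive visual image hit; inconclusive means visual image hit but inhibition not above 20%; inactive means no visual image hit.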

Sequence of Alpha-2C adrenergic receptor (Homo sapiens) (P18825 whole entry, looked up): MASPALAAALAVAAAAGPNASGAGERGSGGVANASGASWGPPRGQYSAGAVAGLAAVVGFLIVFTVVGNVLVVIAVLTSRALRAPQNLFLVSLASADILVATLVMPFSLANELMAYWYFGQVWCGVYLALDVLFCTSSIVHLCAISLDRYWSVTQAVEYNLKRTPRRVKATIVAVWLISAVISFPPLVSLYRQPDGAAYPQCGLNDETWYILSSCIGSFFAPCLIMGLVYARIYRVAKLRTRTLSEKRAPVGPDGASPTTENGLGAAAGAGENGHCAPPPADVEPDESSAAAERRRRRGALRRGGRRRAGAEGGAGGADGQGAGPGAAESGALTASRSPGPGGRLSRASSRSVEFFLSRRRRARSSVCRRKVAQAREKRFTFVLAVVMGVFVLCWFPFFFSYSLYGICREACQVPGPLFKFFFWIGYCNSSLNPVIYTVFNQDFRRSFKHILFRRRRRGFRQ
Sequence of Voltage-gated potassium channel subunit beta-2 (Rattus norvegicus) (P62483 whole entry, looked up): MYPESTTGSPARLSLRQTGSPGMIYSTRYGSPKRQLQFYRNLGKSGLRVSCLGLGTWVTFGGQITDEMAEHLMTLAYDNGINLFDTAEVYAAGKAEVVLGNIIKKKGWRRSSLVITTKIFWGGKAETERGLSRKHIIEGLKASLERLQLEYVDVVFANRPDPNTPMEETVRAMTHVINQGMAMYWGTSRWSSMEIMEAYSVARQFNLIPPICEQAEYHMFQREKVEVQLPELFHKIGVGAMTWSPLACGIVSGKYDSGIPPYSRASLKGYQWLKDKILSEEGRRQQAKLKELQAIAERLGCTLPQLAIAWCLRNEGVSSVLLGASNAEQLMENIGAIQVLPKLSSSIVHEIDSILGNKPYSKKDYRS
Sequence of Dual specificity protein phosphatase 6 (Homo sapiens) (Q16828 whole entry, looked up): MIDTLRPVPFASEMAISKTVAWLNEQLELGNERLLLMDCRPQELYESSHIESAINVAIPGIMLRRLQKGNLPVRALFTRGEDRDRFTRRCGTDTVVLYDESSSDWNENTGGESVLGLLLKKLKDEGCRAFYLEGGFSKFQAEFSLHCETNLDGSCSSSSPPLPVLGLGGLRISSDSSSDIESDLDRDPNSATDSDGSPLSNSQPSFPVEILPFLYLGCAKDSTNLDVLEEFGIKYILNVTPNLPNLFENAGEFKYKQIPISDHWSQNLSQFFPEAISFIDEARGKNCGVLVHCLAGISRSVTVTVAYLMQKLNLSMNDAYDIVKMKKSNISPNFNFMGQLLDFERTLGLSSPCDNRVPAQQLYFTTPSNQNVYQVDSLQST

The molecule `COc1ccc(-n2c(SC)nc3ccccc3c2=O)cc1` registered a cell count in test [1] of 594. The inhibition in [1] was -3.7% (inactive); in [2] it was -93.7% (inactive); in test [4], 4.25% (inactive); in test [9], 12.5% (inactive). This molecule also gave a nuclei count in test [2] of 134%. Also, the z-score in [3] (setting [10]) was -0.0992; in test [3] (setting [11]), -1.67; in test [3] (setting [12]) it was -0.0859. Besides, the fluorescence slope in [5] is -0.492 (inactive). Moreover, the NADPH fluorescence slope in [6] is -0.000141 (inactive). In addition, in test [7], the slope is 0.00471 (inactive). For the same molecule, the outcome in [8] was inactive.
The molecule `O=c1[nH]c(O)c(C=NC2CCN(Cc3ccccc3)CC2)c(=O)[nH]1` gave a cell count in test [1] of 422. The inhibition was 0.5% (inactive) in test [1], -125% (inactive) in [2], 4.25% (inactive) in test [4] and -1.61% (inactive) in [9]. In test [2], this molecule displayed a nuclei count of 167%. For the same molecule, the z-score in test [3] (setting [10]) is 0.26; in [3] (setting [11]), -1.34; in [3] (setting [12]), -0.141. Further, the fluorescence slope in test [5] was -0.409 (inactive). In addition, the NADPH fluorescence slope in test [6] was -7.4e-05 (inactive). Moreover, the slope in [7] is 0.00643 (inactive). Besides, the outcome in test [8] was inactive.
Turning to `CCOc1ccccc1-n1c(O)c(C=Nc2ccc(N(CC)CC)cc2)c(=O)[nH]c1=O`, the cell count in [1] is 588. Moreover, the inhibition in [1] is -15.7% (inactive); in test [2] it was -43.1% (inactive); in [4], 6.04% (inactive); in test [9], 7.21% (inactive). Also, the nuclei count in test [2] is 85.2%. Moreover, the z-score in [3] (setting [10]) is 2.24; in [3] (setting [11]) it was -1.62; in test [3] (setting [12]) it was -0.873. For the same molecule, the fluorescence slope in test [5] is -0.43 (inactive). In test [6], the NADPH fluorescence slope was -9.6e-06 (inactive). Further, in test [7], the slope is 0.0078 (inactive). The molecule was classed as inactive in test [8].
For the molecule `O=c1[nH]c(=O)n(C2CCCCC2)c(O)c1C=NCCCn1ccnc1`, the cell count in test [1] was found to be 684. Also, the inhibition in [1] is -20.4% (inactive); in test [2] it was -84.3% (inactive); in test [4] it was 6.04% (inactive); in [9] it was 0.521% (inactive). In addition, the nuclei count in [2] came to 153%. The z-score in test [3] (setting [10]) was 1.04; in test [3] (setting [11]), -1.34; in [3] (setting [12]) it was -0.814. In [5], the fluorescence slope was -0.428 (inactive). The NADPH fluorescence slope in test [6] was 6.8e-06 (inactive). In addition, the slope in test [7] was 0.00637 (inactive). Further, in [8], the outcome was inactive.
As to `CC(=O)C1(c2ccccc2)CCNCC1`, the cell count in test [1] is 472. Further, the inhibition in test [1] is 0.5% (inactive); in test [2], -152% (inactive); in test [4], 7.93% (inactive); in test [9], 14.1% (inactive). This molecule also registered a nuclei count in [2] of 138%. In addition, the values for the z-score in [3] (setting [10]), in test [3] (setting [11]) and in test [3] (setting [12]) were -0.428, 0.195 and 0.843, respectively. Besides, in test [5], the fluorescence slope was -0.522 (inactive). For the same molecule, the NADPH fluorescence slope in [6] is -4.6e-05 (inactive). For the same molecule, the slope in test [7] was 0.00442 (inactive). Further, the molecule was classed as inactive in [8].
`CC(=C1C(=O)c2ccccc2C1=O)N1CCN(CCN=Cc2c(O)n(C)c(=O)n(C)c2=O)CC1` had a cell count in test [1] of 584. Further, the inhibition in test [1] is -2.8% (inactive); in test [2], -90.4% (inactive); in [4] it was 1.98% (inactive); in [9], 18.5% (inactive). The same molecule displayed a nuclei count in test [2] of 138%. The z-score in test [3] (setting [10]) was -0.147; in test [3] (setting [11]), 0.321; in test [3] (setting [12]), 0.747. Also, the fluorescence slope in test [5] is -0.482 (inactive). Moreover, the NADPH fluorescence slope in [6] is -2e-05 (inactive). Further, the slope in [7] was 0.00537 (inactive). Further, the call in [8] was inactive.
In the case of `CC1(C)CC(n2[nH]c(=O)c3c2NC(=O)CSC3c2ccccc2)CCO1` (stereo unspecified), the cell count in test [1] was determined as 532. For the same molecule, the inhibition in test [1] is 10.5% (inactive); in [2], -152% (inactive); in test [4] it was 1.75% (inactive); in test [9], -16.8% (inactive). Moreover, in test [2], the nuclei count is 128%. Besides, the values for the z-score in test [3] (setting [10]), in test [3] (setting [11]) and in test [3] (setting [12]) were -0.163, 0.684 and -0.467, respectively. The fluorescence slope in [5] was -0.501 (inactive). For the same molecule, in test [6], the NADPH fluorescence slope is -2.3e-05 (inactive). Moreover, the slope in [7] was 0.00596 (inactive). Also, the molecule was classed as inactive in test [8].
In turn, `CCCCCCn1c(O)c(C=NCCN2CCCCC2)c(=O)[nH]c1=O` registered a cell count in [1] of 667. Further, the inhibition was -17.9% (inactive) in test [1], -47.5% (inactive) in test [2], 12.7% (inactive) in test [4] and 12.8% (inactive) in test [9]. The nuclei count in test [2] amounted to 141%. Further, the results for the z-score in test [3] (setting [10]), in test [3] (setting [11]) and in [3] (setting [12]) were 0.204, -1.24 and -1.39, respectively. Also, in [5], the fluorescence slope is -0.423 (inactive). Besides, the NADPH fluorescence slope in test [6] was -2.4e-06 (inactive). Further, the slope in [7] is 0.00602 (inactive). Besides, the molecule was called inactive in test [8].
In test [1], `CCC(=NCCOc1ccc(Cl)cc1)c1c(O)n(C)c(=O)n(C)c1=O` displayed a cell count of 555. The inhibition in [1] is -7.6% (inactive); in test [2], -89.2% (inactive); in test [4], 13.2% (inactive); in test [9] it was 19.1% (inactive). In [2], this molecule returned a nuclei count of 99.1%. Moreover, the z-score is 0.38 in [3] (setting [10]), -2.81 in test [3] (setting [11]) and 0.837 in [3] (setting [12]). In addition, in [5], the fluorescence slope is -0.532 (inactive). Further, the NADPH fluorescence slope in test [6] was -0.00015 (inactive). For the same molecule, in test [7], the slope was 0.0044 (inactive). For the same molecule, the result in test [8] was inactive.
Consider `COC(=O)C(O)(c1c[nH]c2ccccc12)C(F)(F)F` (stereo unspecified), for which, in test [1], the cell count turned out to be 466. For the same molecule, the inhibition in test [1] is -0.7% (inactive); in test [2] it was -19.2% (inactive); in test [4] it was -5.26% (inactive); in test [9] it was -11.1% (inactive). The same molecule came in with a nuclei count in [2] of 112%. Besides, the z-score is 0.726 in test [3] (setting [10]), 0.429 in test [3] (setting [11]) and -1.12 in [3] (setting [12]). For the same molecule, the fluorescence slope in test [5] is -0.373 (inactive). Further, the NADPH fluorescence slope in test [6] was 1.2e-05 (inactive). Also, in [7], the slope was 0.00556 (inactive). Further, the molecule was called inactive in test [8].
`CN1CCc2nc3sc(C#N)c(N)c3c(-c3cccs3)c2C1` yielded a cell count in test [1] of 596. Also, the inhibition in test [1] is -16.8% (inactive); in [2], -65% (inactive); in test [4], 6.51% (inactive); in [9], -2.74% (inactive). Further, the nuclei count in [2] turned out to be 165%. The results for the z-score in test [3] (setting [10]), in [3] (setting [11]) and in [3] (setting [12]) were 0.586, -0.275 and 0.463, respectively. Besides, the fluorescence slope in test [5] is -0.362 (inactive). The NADPH fluorescence slope in test [6] is -6e-05 (inactive). Moreover, the slope in test [7] is 0.00412 (inactive). In test [8], the molecule was classed as inactive.
In the case of `CN(C)CCc1nn[nH]n1`, the cell count in test [1] is 586. Moreover, the inhibition is -12.8% (inactive) in [1], -15.2% (inactive) in test [2], 1.75% (inactive) in test [4] and 25.8% (inactive) in test [9]. This molecule showed a nuclei count in [2] of 115%. Besides, the figures for the z-score in test [3] (setting [10]), in test [3] (setting [11]) and in [3] (setting [12]) were -0.419, 0.458 and 0.261, respectively. Also, the fluorescence slope in test [5] was -0.47 (inactive). Also, the NADPH fluorescence slope in test [6] is -0.000339 (inactive). Also, the slope in [7] was 0.00441 (inactive). The molecule was classed as inactive in test [8].

(Values after PubChem BioAssay.)
